Among the data in ChEMBL document CHEMBL1144557, “The novel C-5 aryl, alkenyl, and alkynyl substituted uracil derivatives of L-ascorbic acid: synthesis, cytostatic, and antiviral activity evaluations” (Bioorg Med Chem, 2007) are MCC, MIC and IC50 values, retold here.

For orientation: IC50 means the concentration needed to halve the response being measured.

Data set [1] is described as follows: Cytotoxicity against HEL cells. Format: cell-based. The note with it: human. The method, boiled down: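 Cells seeded at 5 × 10³ cells/well and exposed to medium containing a range of test compound concentrations. After 3 days at 37 °C, cell morphology examined microscopically. Reported as minimum cytotoxic concentration (MCC), the concentration causing a microscopically detectable alteration of normal cell morphology.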

The next data set relates to Human alphaherpesvirus 2. In words: Antiviral activity against HSV2 G-induced cytopathogenicity in HEL cells. The class given is functional. The conditions noted are these: Human alphaherpesvirus 2, G. Background: Damage to the host cells serves as the signal in cytopathic effect assays.
For another data set, the system named is MIA PaCa-2. The data set can be described thus: Antiproliferative activity against human MiaPaCa2 cells after 72 hrs by MTT assay. The class given is functional, cell-based. The conditions noted are these: Homo sapiens, MIA PaCa-2, 72 h; read-out: IC50. In short, it runs like this: (§1)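 Monolayers grown in DMEM with 10% FBS, 2 mM L-glutamine and penicillin/streptomycin at 37 °C, 5% CO2. Seeded at 1 × 10⁴–3 × 10⁴ cells/mL on day 0. Compounds from 0.04 M DMSO stocks added at five 10-fold dilutions (10⁻⁸–10⁻⁴ M final), with matched DMSO controls, for 72 h. MTT added for 4 h, formazan dissolved in DMSO, absorbance read at 570 nm. Percentage growth calculated against time-zero and untreated OD. IC50 is 50% inhibition of proliferation.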

Another data set has as its system SW-620. The data set can be described thus: Antiproliferative activity against human SW620 cells after 72 hrs by MTT assay. The class given is functional, cell-based. The note with it: SW-620, 72 h. In short, it runs like this:
as §1

Another data set concerns Coxsackievirus B4. In words: Antiviral activity against Coxsackie virus B4-induced cytopathogenicity in Vero cells. The class given is functional. The conditions noted are these: Enterovirus B.
In data set [2] the test system is Human alphaherpesvirus 1. In words: Antiviral activity against HSV1 KOS-induced cytopathogenicity in HEL cells. The note with it: Human alphaherpesvirus 1, KOS. The class given is functional.
In a further data set the test system is Sindbis virus. The data set can be described thus: Antiviral activity against Sindbis virus-induced cytopathogenicity in Vero cells. The class given is functional.
The test system of the next data set is CCRF-CEM. The data set can be described thus: Antiproliferative activity against human CEM cells. Format: functional, cell-based. The method, boiled down: (§2)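 Suspension cells seeded at 50 × 10³ cells/well with a range of test compound concentrations. Cell number counted with a Coulter counter after 2 days (L1210) or 3 days (Molt4/C8, CEM). IC50 is the concentration that cuts cell growth by 50% versus untreated controls, read from plots of cell number (% of control) against concentration.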

Data set [3] concerns Vesicular stomatitis virus. The data set can be described thus: Antiviral activity against in Vesicular stomatitis virus-induced cytopathogenicity in HEL cells. The class given is functional.
For another data set, the system named is MCF7. The data set can be described thus: Antiproliferative activity against human MCF7 cells after 72 hrs by MTT assay. The class given is functional, cell-based. The note with it: MCF7, 72 h. The method, boiled down:
as §1
(Tetrazolium assays rely on reduction of a dye to a coloured formazan, in cell work by metabolically active cells.)

A further data set concerns HEp-2. The data set can be described thus: Antiproliferative activity against human Hep2 cells after 72 hrs by MTT assay. The class given is functional, cell-based. The conditions noted are these: HEp-2, 72 h. The method, boiled down:
as §1

Data set [4] in a line: Antiproliferative activity against human Molt4/C8 cells. Format: functional, cell-based. The note with it: MOLT-4. The method, boiled down: as §2
The subject of a further data set is HeLa. The data set can be described thus: Antiproliferative activity against human HeLa cells after 72 hrs by MTT assay. The class given is functional, cell-based. The method, boiled down:
as §1

A further data set concerns L1210. In words: Antiproliferative activity against mouse L1210 cells. The class given is functional, cell-based. The method, boiled down:
as §2

Data set [5] relates to Human alphaherpesvirus 1. The data set can be described thus: Antiviral activity against HSV1 TK- KOS ACV -induced cytopathogenicity in HEL cells. The note with it: Human alphaherpesvirus 1, KOS. Format: functional.
The next data set concerns WI-38. The data set can be described thus: Antiproliferative activity against human WI38 cells after 72 hrs by MTT assay. The class given is functional, cell-based. The conditions noted are these: WI-38, 72 h. The method, boiled down: as §1
The next data set concerns Punta Toro virus. The data set can be described thus: Antiviral activity against Punta Toro virus-induced cytopathogenicity in Vero cells. The class given is functional.
Data set [6] deals with Vesicular stomatitis virus. The data set can be described thus: Antiviral activity against in Vesicular stomatitis virus- induced cytopathogenicity in HeLa cells. The class given is functional.

`C=Cc1cn(C/C=C2\OC(=O)C(OCc3ccccc3)=C2OCc2ccccc2)c(=O)[nH]c1=O` returned an MCC in [1] of 87 µM. The MIC (against Human alphaherpesvirus 2; against Coxsackievirus B4; against Human alphaherpesvirus 1 [2]; with Sindbis virus; in data set [3]; in the data set on Human alphaherpesvirus 1 [5]) was more than 18 µM in each case. Also, the MIC (in the data set with Punta Toro virus; in [6]) was more than 18 µM throughout. Besides, the IC50 in the data set on MIA PaCa-2 turned out to be 22 µM; in the data set on SW-620, 15.6 µM; in the data set with CCRF-CEM, 7.2 µM; in the data set with MCF7 it was 3.8 µM; in the data set with HEp-2, 14.2 µM; in data set [4] it was 7.6 µM. Moreover, the IC50 was 14.5 µM in the data set with HeLa, 7.2 µM in the data set with L1210 and 14.3 µM in the data set with WI-38.
